Compound activity from PubChem.
Hits are enriched below; roughly 4% of the tested compounds scored in any of these assays.
KCNQ1 block – inhibitors of human KCNQ1 potassium channel; CHO-K1 KCNQ1, FluxOR thallium flux fluorescence; hits give high values; 310,000 tested, 1.3% active; AID 2642; P51787; B-score at 10 µM;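 active = compounds whose thallium flux B-score, printed positive for inhibition, exceeds three library SD while starting fluorescence stays within three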;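 note: channel opened by potassium depolarization with thallium stimulus after 20 min compound exposure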
KCNQ1 act – potentiates or activates the human KCNQ1 potassium channel | CHO-K1 KCNQ1, thallium flux FluxOR fluorescence; hits give high values | B-score at 10 µM | 310,000 tested, 0.35% active | P51787;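 active = fluorescence ratio B-score, a plate-corrected score, at least three library SD, with initial intensity B-score within 5 SD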
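Material: CHO-K1 cells stably expressing KCNQ1. Medium: assay buffer for compound exposure, DMSO matched across wells. Reagent: K+/Tl+ depolarizing stimulus. Compound dosing: single-concentration screen. Times: 37 °C overnight plating, 90-min dark dye load, 20-min compound pretreatment. Technique: FluxOR Tl+ flux fluorescence.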
KCNK9 inh – blocks the human KCNK9 two-pore domain potassium channel | 310,000 tested, 1.2% active | Q9NPC2 | B-score at 10 µM | HEK293 KCNK9, FluxOR thallium flux fluorescence; hits give low values;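 active = ratio B-score over 3 SD below the library mean, with starting fluorescence within 5 SD of its mean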;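 note: negative B-score means less thallium flux so channel inhibition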
KCNK3 inh – human KCNK3 channel inhibition, primary screen | 340,000 tested, 0.84% active | CHO-KCNK3 thallium flux, FluxOR fluorescence; hits give low values | B-score at 10 µM | O14649 | AID 602410;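 active = B-score under library mean minus 4 SD, starting fluorescence ratio at most library mean plus 5 SD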;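 note: more negative B-score means stronger inhibition of thallium flux through KCNK3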
Target sequence (O14649 whole entry, looked up): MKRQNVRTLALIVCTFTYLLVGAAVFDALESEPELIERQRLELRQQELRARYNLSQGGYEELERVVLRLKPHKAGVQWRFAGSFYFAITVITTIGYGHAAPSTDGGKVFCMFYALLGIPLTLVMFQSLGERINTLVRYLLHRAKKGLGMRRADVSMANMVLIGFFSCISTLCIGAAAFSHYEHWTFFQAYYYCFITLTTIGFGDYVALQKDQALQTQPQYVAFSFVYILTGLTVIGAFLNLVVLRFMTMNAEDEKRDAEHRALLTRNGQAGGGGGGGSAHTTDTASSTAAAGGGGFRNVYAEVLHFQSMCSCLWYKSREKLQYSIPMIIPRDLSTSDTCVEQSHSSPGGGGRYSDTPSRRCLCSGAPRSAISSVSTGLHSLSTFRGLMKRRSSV
PHOSPHO1 block – blocks human PHOSPHO1 phosphatase activity; Q8TCT1; recombinant PHOSPHO1, absorbance phosphatase assay; inhibition, % at 13.3 µM; 290,000 tested, 1.1% active; AID 1565; in the data active = inhibition above about 60%
hERG rescue – shields human hERG channel from block by proarrhythmic agents; Q12809; CHO-hERG, FluxOR thallium flux, dofetilide IC70 present; activation (rescue from dofetilide block), less the hit threshold, % at 10 µM; 310,000 tested, 0.51% active; AID 1511;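 active = activation above the mean of controls blocked by dofetilide plus 5 SD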;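 note: thallium influx through hERG after potassium depolarization seen as dye fluorescence rise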
* = called active by the depositor; i = inactive; / = no result shown.

SMILES | KCNQ1 block | KCNQ1 act | KCNK9 inh | KCNK3 inh | PHOSPHO1 block | hERG rescue
Cc1cccc(N2CC(C(=O)Nc3ccc(S(=O)(=O)Nc4nccs4)cc3)CC2=O)c1C (centres undefined) | i | i | i | i | 17.4 | -8.4
Cc1ccc(-c2csc3ncnc(-n4nc(C)cc4N)c23)cc1 | i | i | i | i | -6.8 | -3.0
COc1ccc(/C=N/NC(=O)Nc2cccc3nsnc23)cc1OC | i | i | -6.58* | i | -6.9 | -13.4
O=C(N/N=C/c1cc([N+](=O)[O-])ccc1O)c1ccc(COc2ccc3c(c2)CCC3)o1 | i | i | i | i | 17.6 | 14.2*
Cc1cc(C)c(S(=O)(=O)NCC(c2ccco2)N2CCc3ccccc3C2)c(C)c1 (centres undefined) | i | i | -6.83* | i | / | -3.3
O=C(O/N=C1\CCS(=O)(=O)c2sccc21)C1CC1 | i | i | i | i | -4.9 | 5.0*
O=C(O)CCNc1cc(N2CCN(C(=O)c3ccco3)CC2)c2noc3c2c1C(=O)c1ccccc1-3 | i | i | i | i | 27.0 | -18.3
COCCNc1nc(=S)[nH]c2cc(OC)c(OC)cc12 | i | i | i | i | 68.5* | -8.1
CCOC(=O)C1CCN(C(=O)COC(=O)c2nc3nc(C)cc(C)n3n2)CC1 | i | i | i | i | / | -5.6
CC/C(C)=N/NC(=O)c1[nH]c2ccc(C)cc2c1-c1ccccc1 | i | i | i | i | 34.9 | 5.5*
O=C(CCN1CCCO1)NC1CCCc2c1cnn2-c1ccccc1F (centres undefined) | i | i | i | i | 11.6 | -5.8
O=C(CNC(=O)c1ccccc1F)c1ccccc1 | i | i | i | i | 18.9 | -6.4
C/C(=N\NC(=S)NCc1ccccc1)c1ccc(C#N)cc1 | i | i | i | i | -45.0 | -13.7
Cc1nc(SCC(=O)NCC2CCCO2)c2c3c(sc2n1)CCCC3 (centres undefined) | i | 13* | i | i | 2.1 | 15.5*
Cc1nn(Cc2ccccc2)c(C)c1C(=O)OCC(=O)c1cc(C)n(C2CC2)c1C | i | i | i | i | -6.1 | -10.9
COc1ccc(C(CNC(=O)CNC(=O)c2cccc(C)c2)N2CCCCC2)cc1 (centres undefined) | / | / | / | i | / | /
COc1cc([N+](=O)[O-])ccc1NC(=S)Nc1cc(C(=O)OC(C)C)cc(C(=O)OC(C)C)c1 | 6* | i | i | i | -13.9 | -11.5
Cc1[nH][nH]c(=O)c1C(c1ccc(-c2ccc(C(=O)O)cc2)o1)c1c(C)[nH][nH]c1=O | / | / | / | i | -2.8 | /
O=S(=O)(Nc1ccc(S(=O)(=O)N2CCCCC2)cc1)c1ccc(Br)s1 | i | i | i | i | -10.5 | -14.2
COc1cc(/C(C)=N/NC(=O)Cc2c(C)[nH][nH]c2=O)ccc1O | i | i | i | i | -9.7 | -6.8
Cc1cccc(C2c3[nH]c4ccccc4c3CCN2C(=O)c2cc(C(C)C)nc(N)n2)n1 (centres undefined) | i | i | i | i | 68.4* | -14.2
Cc1nnc(SCC(=O)N2CCC(c3noc4ccc(F)cc34)CC2)s1 | i | i | i | i | -1.2 | -11.2
Cc1cc(C)nc(N2CCCC(C(=O)NCc3ccccc3)C2)n1 (centres undefined) | i | i | i | i | -3.5 | 5.2*
Cc1ccc(S(=O)(=O)N(C)c2ccc(OCC(=O)Nc3nc(-c4ccccc4)cs3)cc2)cc1 | i | i | -7.22* | i | -32.5 | -12.5
CC1CCN(C(=O)Cc2nn(C)c(=O)c3ccccc23)CC1 | i | i | i | i | 39.3 | -3.9
SMILES | KCNQ1 block | KCNQ1 act | KCNK9 inh | KCNK3 inh | PHOSPHO1 block | hERG rescue
Cc1ccc(S(=O)(=O)N2CCCCC2)cc1C(=O)N(C)CC(=O)Nc1ccc(Cl)c(C(F)(F)F)c1 | i | i | i | i | 28.7 | -15.1
CCOc1ccc(-c2nnc(SCc3nnc(-c4ccccc4)o3)n2-c2ccccc2F)cc1 | i | i | i | i | 73.3* | -8.4
S=c1[nH]nc(C2CCCCC2)n1/N=C/c1ccco1 | i | i | i | i | 32.1 | -6.1
CCOc1ccccc1NC(=O)NNC(=O)c1ccc2ccccc2c1 | i | i | i | i | 2.9 | -6.3
CC(CCN1CCN(c2ccc(F)cc2)CC1)c1ccccc1 (centres undefined) | i | i | i | i | -8.2 | -7.5
COc1ccc(S(=O)(=O)N(CC(=O)NCc2cccnc2)C2CCCCC2)cc1OC | i | i | i | i | 51.2 | -13.8
Cc1ccc(-n2c(-c3ccncc3)n[nH]c2=S)cc1 | i | i | i | i | 3.5 | -14.9
CCOc1nc2ccccc2cc1C=O | i | 11* | i | i | 30.4 | 7.1*
CNC[C@@H](CC1CCCCC1)NC[C@H](CC(C)C)NCCc1cccc(C(F)(F)F)c1 | 9* | i | i | i | 4.7 | -30.0
CCCC(=O)Nc1nc(C)c(-c2csc(Nc3ccccc3C)n2)s1 | i | i | i | i | 15.4 | -10.2
CC(C)(C)c1ccc(C(=O)NC(=S)N2CCCCCC2)cc1 | i | 22* | i | i | 38.1 | 8.4*
Nc1ccc(C(=O)n2c3ccccc3c3ccccc32)cc1 | i | i | i | i | -17.4 | -8.5
CCCCCC(=O)Nc1nc(C)c(-c2csc(Nc3ccccc3OCC)n2)s1 | i | i | i | i | 79.2* | -11.2
Fc1ccc(-c2nn3c(C4COc5ccccc5O4)nnc3s2)cc1 (centres undefined) | i | i | i | i | 78.7* | -12.8
Cc1ccnc(NC(=O)c2cc([N+](=O)[O-])cc([N+](=O)[O-])c2)c1 | i | i | i | i | 64.7* | -6.6
Cc1ccc(S(=O)(=O)N(C)c2ccc(OC(=O)COc3ccccc3)cc2)cc1 | / | / | / | i | / | /
O=C(Cn1nnc2ccccc21)NC1CCCCC1 | i | i | i | i | -9.4 | -8.8
COc1ccc(-c2nc3c(-c4ccc(F)cc4)cnn3cc2C)cc1F | i | i | i | i | 39.7 | -13.8
CCN(CC(=O)Nc1ccc(OC)cc1)CC(=O)Nc1ccc(Cl)cc1F | i | i | i | i | 43.6 | 7.3*
CCOC(=O)c1cc(C#N)c(N2CCN(c3ccc(OC)cc3)CC2)[nH]c1=O | i | i | i | i | 27.7 | -8.6
O=C(Nc1ccccn1)c1cc(-c2ccc(Cl)s2)nc2ccccc12 | / | / | / | i | / | /
CCOC(=O)c1sc2nc(C3CC3)cc(-c3ccc(OC)cc3)c2c1N | i | i | i | i | 73.8* | -0.2
O=C(CC(SCCO)c1ccc2c(c1)OCO2)c1cccs1 (centres undefined) | i | i | i | i | 82.7* | -0.7
Cc1cc(NC(=O)CN(C)CCOc2ccccc2)ccc1Br | i | i | i | i | 36.2 | -18.6
COc1ccc(/C=N/Nc2cc(C)nc3c(C)cccc23)cc1 | 6* | i | i | i | 45.3 | -26.3
